High-throughput results as filed in PubChem BioAssay.
Rows were chosen to be rich in hits. Some 4% of all compounds tested hit in one or more screens of this group.
ABHD5 PLIN5 PPI – blocks binding of human ABHD5 to perilipin-5 | inhibition, % at 4 µM | AID 602281 | Split G. princeps luciferase complementation, luminescence, 4 h | hit rate 0.78% among 360,000 | Q00G26+Q8WTS1;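 active = inhibition above the mean inhibition across every tested compound plus 3 SD, cut at about 22% in these data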;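 also: 0% = DMSO only wells and the 100% control is not disclosed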
Mdm2-MdmX inh – disrupts the human Mdm2-MdmX interaction; SaOS-2 split-luciferase Mdm2/MdmX complementation, luminescence; inhibition, % at 8 µM; hit rate 3% among 330,000; AID 485346;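 active = inhibition of at least 50% at 8 µM in the primary screen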
Target sequence (O15151 whole entry, looked up): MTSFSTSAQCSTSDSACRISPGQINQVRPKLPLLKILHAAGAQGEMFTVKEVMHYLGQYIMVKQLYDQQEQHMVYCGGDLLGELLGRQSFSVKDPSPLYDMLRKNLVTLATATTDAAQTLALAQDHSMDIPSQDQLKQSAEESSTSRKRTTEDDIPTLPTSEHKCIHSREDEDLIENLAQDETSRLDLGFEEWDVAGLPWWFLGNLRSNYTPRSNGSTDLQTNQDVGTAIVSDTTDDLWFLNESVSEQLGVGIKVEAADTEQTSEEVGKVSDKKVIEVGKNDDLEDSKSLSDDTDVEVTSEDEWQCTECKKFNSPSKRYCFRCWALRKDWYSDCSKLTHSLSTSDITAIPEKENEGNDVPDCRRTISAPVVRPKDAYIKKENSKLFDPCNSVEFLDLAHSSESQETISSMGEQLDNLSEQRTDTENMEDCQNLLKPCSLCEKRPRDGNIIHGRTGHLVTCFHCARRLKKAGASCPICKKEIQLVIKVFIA
Target sequence (Q00987 whole entry, looked up): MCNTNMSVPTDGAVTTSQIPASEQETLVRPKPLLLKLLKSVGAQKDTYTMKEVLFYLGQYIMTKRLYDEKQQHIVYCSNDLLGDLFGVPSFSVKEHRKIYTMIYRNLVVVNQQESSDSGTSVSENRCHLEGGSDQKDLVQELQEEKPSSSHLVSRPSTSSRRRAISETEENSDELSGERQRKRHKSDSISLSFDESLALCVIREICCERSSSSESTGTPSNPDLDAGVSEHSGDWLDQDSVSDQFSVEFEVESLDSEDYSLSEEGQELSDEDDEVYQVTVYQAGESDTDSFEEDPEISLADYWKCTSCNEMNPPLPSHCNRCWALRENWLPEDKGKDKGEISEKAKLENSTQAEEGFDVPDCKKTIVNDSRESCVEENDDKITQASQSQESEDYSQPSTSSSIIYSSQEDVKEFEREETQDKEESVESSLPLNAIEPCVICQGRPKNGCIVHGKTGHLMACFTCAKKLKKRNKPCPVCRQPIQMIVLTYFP
UPR CHOP act – activators of apoptotic arm of unfolded protein response (CHOP). CHO-CHOP luciferase reporter, UPR activation, luminescence; percent of tunicamycin response over DMSO baseline. activation, % at 10 µM. hit rate 0.34% among 330,000;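 active = at 10 µM dose, activation of 40% or more, normalized to positive control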;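 also: 100% = tunicamycin at 10 µg/mL and 0% = DMSO alone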
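Evaluation: % reporter activation, DMSO baseline versus tunicamycin full activation; System: CHO-CHOP luciferase reporter cell line; Input: 500 cells/well; Incubation: 6 h compound treatment, 37 °C; Measured by: Steady-Glo luciferase luminescence; Dosing: one dose, 10 µM in 0.5% DMSO; Buffer or medium: F12 medium, 10% FBS; Benchmarks: positive tunicamycin 10 µg/mL, negative DMSO alone.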
UPR XBP1 act – activators of adaptive arm of unfolded protein response (XBP1) | hit rate 0.33% among 330,000 | CHO-XBP1 luciferase reporter, IRE1-XBP1 UPR activation, luminescence; percent of tunicamycin response, DMSO as zero | activation, % at 20 µM | AID 463104;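 active = versus positive control, 20 µM dose yields 30% or more activation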;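 also: 100% = tunicamycin at 10 µg/mL and 0% = DMSO only wells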
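assay system = CHO-XBP1 luciferase reporter cells | amount = 1000 cells/well | buffer or medium = F12 plus 10% FBS | compound dosing = single point, 20 µM final compound, 1% DMSO | incubation = 16-18 h cell attachment at 37 °C, then 6 h compound exposure | detection = Steady-Glo luminescence read | controls = tunicamycin 10 µg/mL and vehicle-only wells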
Exocytosis inh – lytic granule exocytosis inhibition | TALL-104 LAMP-1 surface exposure, flow cytometry; cells stimulated with thapsigargin and PMA | inhibition, % at 10 µM | hit rate 0.66% among 360,000 | AID 651702;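 active = inhibition above about 55%, limit read from the data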
XBP1 UPR conf – adaptive UPR (XBP1) activation, confirmed | AID 485299 | CHO-XBP1 IRE1-XBP1 luciferase reporter, luminescence | hit rate 63% among 1,000 | activation, % at 20 µM | shares compounds with UPR XBP1 act;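 active = reporter signal at least 30% of the positive control's activation in two or more of four replicate wells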;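 also: plate controls were DMSO negative control for no effect and tunicamycin 10 µg/mL positive control for full effect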
Mdm2-MdmX conf – human Mdm2/MdmX binding inhibition, confirmed; shares compounds with Mdm2-MdmX inh; inhibition, % at 8 µM; AID 489028; hit rate 55% among 10,000; luminescent assay; in the data active = inhibition above about 40%
FLuc counter – counter-screen for Mdm2/MdmX inhibitors: full-length luciferase. shares compounds with Mdm2-MdmX inh. SaOS-2 full-length luciferase counterscreen, luminescence. inhibition, % at 8 µM. hit rate 77% among 6,200. AID 504607;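 active = mean inhibition at 8 µM reaching about 37%, which flags the compound as non-specific, limit read from the data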;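 also: p53-null SaOS-2 cells with luciferase driven by a doxycycline-inducible promoter; compound on cells about two nights before reading with doxycycline added after day one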
ABHD5 PLIN5 conf – confirmation of human ABHD5-PLIN5 interaction inhibitors. biochemical ABHD5-PLIN5 interaction, luminescence. shares compounds with ABHD5 PLIN5 PPI. AID 651612. inhibition, % at 4 µM. hit rate 67% among 2,200; in the data active = inhibition above about 23%;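 also: 0% = DMSO vehicle wells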
HNF4 counter – active in HNF4 split-luciferase counter-screen for ABHD5-PLIN5 inhibitors | shares compounds with ABHD5 PLIN5 PPI | inhibition, % at 4 µM | HNF4 dimerization, luminescence, biochemical | hit rate 77% among 2,200;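 active = mean inhibition across replicate wells exceeding the computed hit threshold, cut at about 13% in these data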;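 also: light from luciferase halves that rejoin when HNF4 fusion proteins dimerize; 0% = DMSO only wells and the 100% control is not given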
Exocytosis CP01 – lytic granule exocytosis inhibition. hit rate 11% among 1,500. inhibition, % at 10 µM. TALL-104 cells, LAMP-1 externalization, flow cytometry; stimulated with PMA plus thapsigargin. shares compounds with Exocytosis inh; in the data active = inhibition above about 60%;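 also: 0% = stimulated vehicle wells and 100% = unstimulated wells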
Active calls of the source: *; . = no result shown.

SMILES | ABHD5 PLIN5 PPI | Mdm2-MdmX inh | UPR CHOP act | UPR XBP1 act | Exocytosis inh | XBP1 UPR conf | Mdm2-MdmX conf | FLuc counter | ABHD5 PLIN5 conf | HNF4 counter | others
Cc1nc(Nc2nc(-c3ccccc3)cc(=O)[nH]2)nc2ccccc12 | 8 | 68* | 3 | 84* | -4 | 132* | 45* | 70* | . | .
CCOC(=O)c1c(NC(=O)/C=C/C(=O)O)sc(C)c1-c1ccc(C(C)(C)C)cc1 | 35* | 87* | 19 | 47* | 4 | 47* | 80* | 56* | 71* | 27*
CCOc1ccc(NC(=O)C(Cc2ccccc2)N2C(=O)c3cccc4cccc(c34)C2=O)cc1 (centres undefined) | -2 | 50* | 19 | 65* | -5 | 69* | 47* | 98* | . | .
Cn1c(=O)cc(SCC(=O)Nc2ccccn2)c2ccccc21 | . | 48 | -1 | 0 | . | . | . | . | . | .
Cc1ccc2c(c1)C(=O)C(=O)N2Cc1ccc(C(F)(F)F)cc1 | 42* | 72* | 2 | 51* | 13 | 46* | 14 | . | 36* | 40*
Cc1ccc(OCC(=O)Nc2cc(NC(=O)COc3ccc(C)cc3)cc(C(=O)O)c2)cc1 | 2 | 32 | -1 | -5 | 6 | . | . | . | . | .
CC(C)C(=O)N(c1cc2sc(=O)oc2c2ccccc12)S(=O)(=O)c1cccs1 | 68* | 6 | 24 | 48* | 5 | 49* | . | . | 9 | 75*
Cc1nc(CCNC(=O)CC2C(=O)NCCN2Cc2ccoc2)nc2c1CCCC2 (centres undefined) | 22 | -17 | -1 | -2 | -6 | . | . | . | . | .
CN1CCN(CC(=O)Nc2nc3c(s2)CCCC3)CC1 | 2 | 22 | -1 | -1 | -7 | . | . | . | . | .
COc1ccc(OCc2n(CC(=O)OC3CC(C)CCC3C(C)C)c3ccccc3[n+]2C)cc1 (centres undefined) | 39* | 94* | 2 | 36* | 64* | 32* | 97* | 59* | 14 | 9
Cc1cccc(N2CCN(C(=S)Nc3ccc4nc(N5CCN(C)CC5)cc(C)c4c3)CC2C)c1 (centres undefined) | 25* | 88* | 8 | 62* | 29 | 47* | 60* | 65* | 10 | -4
C#CCOCCOCCOCCNc1nc(N2CCN(C(=O)Cn3cc(CCCCN)nn3)CC2)nc(N2CCN(C(=O)Cn3cc(CC(C)O)nn3)CC2)n1 (centres undefined) | 3 | -20 | 1 | 2 | 38 | . | . | . | . | .
COc1ccccc1CNCC(O)Cn1c2ccccc2c2ccccc21 (centres undefined) | 35* | 90* | 3 | 30* | 87* | 29 | 67* | 50* | 9 | -2
CCOC(=O)CNC(=O)CSc1nc2cccnc2n1Cc1ccccc1 | 1 | -13 | -2 | 0 | 1 | . | . | . | . | .
COc1ccc2c(c1)NC(c1cc(Cl)cc(Cl)c1O)c1cccn1-2 (centres undefined) | 0 | 81* | 6 | 49* | -2 | 57* | 16 | . | . | .
C[C@@H](C(=O)Nc1ccc2c(c1)OCO2)n1c(=O)[nH]c2ccccc2c1=O | -6 | -24 | 0 | -3 | 1 | . | . | . | . | .
CCCCNc1c(-c2ccc(SC(C)CC)cc2)nc2cnccn12 (centres undefined) | -7 | 52* | 4 | 57* | 2 | 50* | 11 | . | . | .
COc1ccc(Cn2c(SCc3ccccc3C)nc3cc(OC)c(OC)cc3c2=N)cc1 | 15 | 97* | 16 | 115* | 96* | 61* | 52* | 48* | . | . | Exocytosis CP01=59
CCOc1cccc2sc(N(CCCN(C)C)C(=O)c3ccc(S(=O)(=O)N(CC)Cc4ccccc4)cc3)nc12 | 23* | 84* | 9 | 43* | 64* | 12 | 53* | 68* | . | . | Exocytosis CP01=60*
Cc1ccc(C2=NC(C(F)(F)F)(C(F)(F)F)c3c(n(-c4ccc(F)cc4)c(=O)[nH]c3=O)N2)cc1 | -7 | 22 | 0 | -2 | 5 | . | . | . | . | .
O=C(NCc1ccc(F)cc1)c1ccc(NC(=O)C2CCCO2)cc1 (centres undefined) | 4 | 11 | 0 | 3 | -4 | . | . | . | . | .
COc1cc(/C=N\Nc2cc(=O)n(C)c(=O)n2C)ccc1O | 0 | 22 | -2 | 0 | 0 | . | . | . | . | .
CCn1nc(C)cc1C(=O)Sc1ccc(C)cc1 | -4 | 15 | 8 | 8 | -5 | . | . | . | . | .
CCC(=O)Nc1cccc(C(=O)/C=C/c2ccc(F)cc2)c1 | 46* | 89* | 9 | 35* | -2 | 53* | 48* | 45* | 92* | 85*
CCOc1ccccc1NC(=O)Cn1nc(-c2ccco2)ccc1=O | 13 | -11 | 0 | -1 | -6 | . | . | . | . | .
SMILES | ABHD5 PLIN5 PPI | Mdm2-MdmX inh | UPR CHOP act | UPR XBP1 act | Exocytosis inh | XBP1 UPR conf | Mdm2-MdmX conf | FLuc counter | ABHD5 PLIN5 conf | HNF4 counter | others
CC1CN(C(=O)c2ccc(Cl)c(S(=O)(=O)NCc3ccco3)c2)CC(C)O1 (centres undefined) | 2 | -8 | 0 | -1 | -2 | . | . | . | . | .
O=C1NC[C@@H](CCCCN2CCN(CCc3ccccc3)C(=O)C2=O)N(CCc2ccc(O)cc2)C1=O | -1 | . | . | . | 3 | . | . | . | . | .
COc1ccccc1C1OCC(C)(C)CO1 | 7 | . | . | . | -17 | . | . | . | . | .
COc1cccc(-c2sc3ccccc3c2-c2ccc(OCCN(C)C)cc2)c1 | 30* | 100* | 3 | 37* | 8 | 54* | 25 | . | 20 | 0
Nc1ccccc1C#Cc1ccc([N+](=O)[O-])cc1 | 7 | -37 | 8 | 5 | -2 | . | . | . | . | .
O=C(CCNC(=O)c1ccc([N+](=O)[O-])cc1)NCCCN1CCCC1=O | 5 | 23 | 0 | -4 | 4 | . | . | . | . | .
O=C(O)c1cc(N2C(=O)C3CCCCC3C2=O)ccc1NCc1cccnc1 (centres undefined) | -5 | -9 | 2 | 2 | 0 | . | . | . | . | .
Cc1cc(N2CCN(c3nc(-c4ccc([N+](=O)[O-])cc4)cs3)CC2)c2ccccc2n1 | 4 | 42 | 9 | 68* | 66* | 39* | . | . | . | . | Exocytosis CP01=79*
O=C(/C=C/c1ccccc1)NC(NC(=S)Nc1cccc(Cl)c1)C(Cl)(Cl)Cl (centres undefined) | -2 | 98* | 36 | 51* | 0 | 30* | 68* | 26 | . | .
